Only some compounds are listed: those with a hit (about 2.4% of all), similar ones and a draw of the others.
Runt-SMMHC FRET – inhibitors of human RUNX1 Runt domain binding to CBFb-SMMHC. Cerulean-Runt/Venus-CBFb-SMMHC FRET ratio 530/480, 1 h. AID 1434. actives 0.74% (n = 220,000). inhibition, % at 20 µM;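 active = mean inhibition across duplicate retests at 20 µM reaching about 50%, limit read from the data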;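 note: 0% = DMSO wells and 100% = wells with excess untagged CBFb-SMMHC; inhibitors lower the FRET ratio by blocking Runt binding to CBFb-SMMHC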
Target sequence (Q01196 whole entry, looked up, the tested form may be a part): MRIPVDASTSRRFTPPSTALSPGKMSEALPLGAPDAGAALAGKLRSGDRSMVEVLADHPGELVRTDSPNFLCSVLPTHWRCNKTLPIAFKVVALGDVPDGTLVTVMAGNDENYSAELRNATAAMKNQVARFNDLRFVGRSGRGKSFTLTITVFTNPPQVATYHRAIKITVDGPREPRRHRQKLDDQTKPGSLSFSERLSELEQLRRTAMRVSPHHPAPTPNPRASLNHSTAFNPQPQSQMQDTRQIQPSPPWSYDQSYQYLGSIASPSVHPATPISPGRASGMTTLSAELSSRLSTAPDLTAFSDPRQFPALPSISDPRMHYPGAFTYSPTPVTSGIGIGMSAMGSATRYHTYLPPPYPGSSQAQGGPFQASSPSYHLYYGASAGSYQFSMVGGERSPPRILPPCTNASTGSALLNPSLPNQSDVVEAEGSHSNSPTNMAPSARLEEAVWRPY
Target sequence (Q13951 whole entry, looked up, the tested form may be a part): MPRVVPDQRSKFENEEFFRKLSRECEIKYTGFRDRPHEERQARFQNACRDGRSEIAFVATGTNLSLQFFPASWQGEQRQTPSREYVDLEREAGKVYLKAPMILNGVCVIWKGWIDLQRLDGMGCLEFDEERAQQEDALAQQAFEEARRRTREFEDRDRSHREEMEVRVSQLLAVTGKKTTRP
LANA-H2B inh – blocks KSHV LANA binding to histone H2A/H2B; Q9QR71; cell-free LANA-H2A/H2B peptide, fluorescence polarization; inhibition, % (concentration not given with the values); actives 0.6% (n = 320,000); AID 2629; in the data active = inhibition mostly above about 10%, no sharp cut-off; inactive = mostly below about 6.7%
EBV gp42 block – blocks Epstein-Barr virus glycoprotein 42 binding. inhibition, % (tested at 21.74 µM). actives 0.42% (n = 220,000). Fluorescence polarization binding assay, mP read-out. Q1HVG2; in the data active = inhibition above about 50%
Runt-CBFb FRET – inhibitors of human RUNX1 Runt domain binding to CBFb | Cerulean-Runt/Venus-CBFb FRET ratio 530/480, 1 h | Q01196+Q13951 | AID 1496 | inhibition, % at 20 µM | actives 0.46% (n = 220,000);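 active = inhibition over about 50% at 20 µM in the single-dose screen, limit read from the data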;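 note: 0% = DMSO wells and 100% = excess unlabeled CBFb competitor control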
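Assay system: Cerulean-Runt domain / Medium: Tris 50 mM pH 7.5, KCl, K2SO4, 0.01% BSA / Timing: protein complex preformed 1 h, compound exposure 1 h, room temperature, dark / Measured by: FRET, excitation 422 nm, emission at 530 and 480 nm / Evaluation: loss of energy transfer signal / Control set: 5 µM unlabeled CBFb as full-inhibition high control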
RanGTP-Impb inh – inhibitors of RanGTP-importin-beta interaction, primary screen, biochemical, FRET, CFP-Ran, YFP-importin-beta, homogeneous; inhibition, % (no concentration beside the values); AID 2216; actives 1.1% (n = 300,000); cell-free CFP-Ran/YFP-importin-beta FRET ratio;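 active = more than half of the replicate wells show a fall in the fluorescence ratio signal beyond about 16%, limit read from the data, passing the limit was not always enough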;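 note: 0% = DMSO wells and 100% = Ran loaded with GDP instead of GTP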
MEX-5 binding – C. elegans MEX-5 TCR-2 RNA binding activity; MEX-5/FITC-TCR2 RNA binding, fluorescence polarization; hits give low values; activity score (negative = inhibition of binding), % at 10 µM; actives 0.38% (n = 300,000);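 active = inhibition past about -25% in most replicates, and total fluorescence under double the plate's negative control median, limit read from the data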;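 note: 0% = DMSO and -100% = 5 µM competing unlabeled TCR2 RNA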
The depositor's hits bear a star; ? = inconclusive; . = no result shown; + = active, no number; ! = a repeat was not active.

SMILES | Runt-SMMHC FRET | LANA-H2B inh | EBV gp42 block | Runt-CBFb FRET | RanGTP-Impb inh | MEX-5 binding
CC(C)n1nc(C(=O)Nc2nc3ccccc3[nH]2)c2ccccc2c1=O | 2 | 8 | -6 | 103* | -1 | 2
N#C/C(=C\c1ccc(O)c(O)c1)C(=O)Nc1cccc2ncccc12 | . | 5 | . | . | 93* | 6
COc1ccc(N2CCN(C(c3cccs3)C(C)NC(=O)C(=O)N3CCCCC3)CC2)cc1 (configuration not stated) | . | -1 | . | . | 0 | -2
Cc1cc(C)n2cnnc2n1 | -3 | 6 | -11 | 0 | 3 | -6
CN=C(Nc1cc(C)nn1CCC#N)c1ccc(F)cc1 | -4 | -2 | -15 | -1 | 2 | 3
COCCn1c(N)c(C(=O)NCc2cccs2)c2nc3ccccc3nc21 | 70* | 0 | 21 | 14 | 84* | -6
CNCCC(Oc1ccc(C(F)(F)F)cc1)c1ccccc1 (configuration not stated) | 3 | 13* | -7 | -2 | 1 | 2
Cc1c(NC(=O)c2cc(-c3cccs3)on2)c(=O)n(-c2ccccc2)n1C | 3 | 175* | -16 | 4 | -9 | 1
COc1ccc(CCNC(=O)c2cc3c(=O)n4ccccc4nc3n(Cc3ccco3)c2=N)cc1OC | . | 3 | . | . | 13 | 0
N=C1/C(=C\c2ccc(-c3cccc(C(=O)O)c3)o2)C(=O)N=C2SC=C(c3ccccc3)N12 | -42 | -3 | 82* | -14 | -16 | 1
Fc1ccc(-c2[nH]ncc2CN(CC2CCC2)CC2CCCO2)c(F)c1 (configuration not stated) | -7 | -1 | -10 | 5 | ? | 0
COc1cc(CNCc2ccc(OC)c(OC)c2OC)cc(OC)c1 | -2 | 37* | 7 | 0 | . | .
CC1(C)CC(=O)C=C(Nc2ccc(C(=O)O)cc2)C1 | 0 | 0 | -18 | 2 | 29* | -4
COc1cc(Cl)c(C)cc1NC(=O)CC1SC(N2CCOCC2)=NC1=O (configuration not stated) | . | 1 | . | . | . | .
O=[N+]([O-])c1cccc(C(=S)N2CCN(c3ccc(F)cc3)CC2)c1 | 2 | -3 | 15 | 19 | -3 | 0
O=C1C(=O)N(CCN2CCOCC2)C(c2ccccn2)/C1=C(/O)c1ccc(F)cc1 (configuration not stated) | 4 | -9 | -1 | 5 | 19* | 2
Cc1ccc(C)c(-n2ccnc2SCC(=O)c2c(N)n(C3CC3)c(=O)[nH]c2=O)c1 | . | + | . | . | . | .
O=C(NNC(=O)c1ccccc1[N+](=O)[O-])c1ccccn1 | -2 | 3 | -1 | 3 | 4 | -29*
O=C(NCC1CCCO1)c1cccc(S(=O)(=O)Nc2ccc(F)cc2)c1 (configuration not stated) | . | 63* | . | . | . | .
CC(C)(C)OC(=O)CN1C(=O)S/C(=C\c2ccc(-c3cccc(C(=O)O)c3)o2)C1=O | . | 2 | . | . | 35* | -9
CCc1nnc(NC(=O)CSc2nnc(-c3ccccc3O)n2CC)s1 | -1 | . | -11 | 0 | 5 | -10
O=C(Cn1nnc2ccccc21)OCC(=O)c1ccc(F)cc1 | 1 | 4 | -7 | 0 | -3 | .
Oc1cccc2ccc(/C=C/c3cccs3)nc12 | 0 | 13* | -19 | 4 | -1 | -1
OCC1(CO)COC(/C=C/c2ccccc2)=N1 | . | 0 | . | . | -1 | -1
CN(CCO)c1cc(N2CCN(C(=O)c3ccco3)CC2)c2nonc2c1[N+](=O)[O-] | -4 | 1 | -19 | -6 | -3 | 0
SMILES | Runt-SMMHC FRET | LANA-H2B inh | EBV gp42 block | Runt-CBFb FRET | RanGTP-Impb inh | MEX-5 binding
CCCn1nc(NC(=O)CC)c2cc3cccc(C)c3nc21 | . | 1 | . | . | 55* | 2
O=C(Nc1cccnc1)c1cc(-c2ccccc2O)on1 | -6 | -5 | -35 | 8 | 0 | 1
CC(=O)Oc1oc(-c2ccccc2)nc1C=Nc1ccc(N(C)C)cc1 | -104 | 2 | -24 | -16 | 1 | -33*
O=c1oc2cc(O)c(Cl)cc2c2ccccc12 | -112 | 3 | -2 | -63 | 1 | -1
CCCCN1C(=O)c2ccc(C(=O)NC3(C)CCS(=O)(=O)C3)cc2C1=O (configuration not stated) | . | -4 | . | . | . | .
Cc1ccc(/C=C/C(=O)OCc2nc(N)nc(Nc3ccccc3C)n2)o1 | 0 | 2 | 85* | 2 | 2 | 3
CCC(C)NC(=O)c1ccc(CSCc2cccc(F)c2)o1 (configuration not stated) | -2 | -1 | 110* | 1 | -5 | -1
CC(C)=CCc1c(-c2ccc(O)cc2O)oc2c3c(cc(O)c2c1=O)OC(C)(C)C=C3 | . | 23* | . | . | -2 | -3
Cc1ccc(C)c(S(=O)(=O)N2CCCCC2CCNC(=O)C(=O)NCc2ccco2)c1 (configuration not stated) | . | 0 | . | . | -1 | 0
O=C1Nc2ccccc2N2CCCC12 (configuration not stated) | -10 | -5 | -4 | -1 | 3 | -3
COc1ccc(CCNC(=O)c2ccc(CS(=O)(=O)c3ccc(Cl)cc3)o2)cc1OC | -1 | 27* | -14 | 0 | ? | 1
CCCc1cc(=O)n2[nH]c(C(F)(F)F)nc2n1 | 2 | 2 | -8 | 1 | ? | -2
CCOC1(OCC)N=C(N)C2(C#N)C(c3ccc(NC(C)=O)cc3)C12C#N (configuration not stated) | -3 | 2 | -1 | -4 | -1 | -27*
CCCCc1cc(=O)oc2c(CN(C)C)c(O)ccc12 | 107* | -5 | -15 | 48 | 10 | 0
Cc1ccc(Cn2c(=N)c(S(=O)(=O)c3ccc(Br)cc3)cc3c(=O)n4ccccc4nc32)cc1 | . | -5 | . | . | 3 | -16
O=C(CCc1nc(-c2ccccc2)no1)NCc1ccccc1CN1CCOCC1 | . | 26* | . | . | . | .
CC(C(=O)NCCN1C(=O)S/C(=C\c2cccnc2)C1=O)N1C(=O)c2ccccc2C1=O (configuration not stated) | -1 | 2 | -15 | -2 | 3 | -1
CSc1ncccc1C(=O)OCC(=O)c1cccc(Br)c1 | -5 | -7 | -17 | 1 | 0 | 0
Cc1noc(/C=C/c2cccs2)c1S(=O)(=O)N1CCC(C(=O)NCCCN2CCC(C)CC2)CC1 | 3 | -6 | -17 | 0 | -2 | 2
CC(=O)Nc1c(S(=O)(=O)c2ccccc2)c2nc3ccccc3nc2n1Cc1ccccc1 | 73* | 2 | 2 | 20 | 23* | 2
N#Cc1c(NC(=O)c2cnccn2)sc2c1CCCC2 | 6 | 19* | -12 | 6 | 5 | -3
CCOC(=O)c1c(C)[nH]c(C(=O)CN2CC(C)OC(C)C2)c1C (configuration not stated) | -1 | 0 | -21 | -4 | 29* | -3
